Here are results for 167 variants from the RNAGym collection of RNA variant scans (doi:10.1126/science.aae0568).

B1: tRNA (parent)
chain: GUUCCGUUGGCGUAAUGGUAACGCGUCUCCCUCCUAAGGAGAAGACUGCGGGUUCGAGUCCCGUACGGAACG

Variants at the floor of the assay were thinned out.

The data set covers variants of B1. Nature of the data set: yeast fitness relative to wild type (ratio to wild type); higher = fitter; tRNA-Arg(CCU), competitive growth, 37 C, YPD. Summed up:
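For this measurement, the tRNA-Arg(CCU) gene was varied by chemical synthesis at a 3% per-site mutation rate across 69 sites, and each variant was placed at the native genomic locus in Saccharomyces cerevisiae. The pooled strains went through a 24-hour competition in YPD at 37°C in six parallel replicates, with amplicons from start and end populations read by 100-nucleotide paired-end sequencing. Darwinian fitness relative to wild type followed from the change in each genotype's frequency. Genotypes needed ≥ 100 starting reads, and estimates < 0.5 were set to 0.5.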
As for U3C A15U C34U A43G U54C, the yeast fitness was no more than 0.5. As for U3A U7A G23C A42C U47A C49G, the figure is no more than 0.5.

On to U3C A40C A45G C46A, for which the yeast fitness was no more than 0.5. As to U3A U32C A69U, the yeast fitness stood at 0.685. The value for U3C A43U A45G A69C was no more than 0.5; that for U3C C5U A37U C49U U53C was 0.597; that for U3C A14G C29G A37U A42G was 0.609. As for U3C A43U A45G G63A, the figure is no more than 0.5. U3C A65C: the yeast fitness was 1.

In the case of U3C A65U, the yeast fitness worked out at 0.997.

U3A U19C C61G: the yeast fitness is no more than 0.5. As for U3A U19A, the figure is 1.02. As for U3A G41C, the figure is 0.694; as for U3A G41A, 0.754. As for U3C A20U C30A, the yeast fitness was determined as 0.568. The value for U3A U47C G51A U53C was no more than 0.5; that for U3C A21G A43U A65C G68C was no more than 0.5; that for U3C C22U A36U C62U was no more than 0.5. As for U3A U7G A14U G25A G41C, the figure is no more than 0.5. As for U3C A14C A45C C60G, the figure is 0.591; as for U3C A42U A45U U64C, 0.885; as for U3C C11G, 0.608. For U3C C11A, the yeast fitness was found to be 0.65. Take U3C A36U: the yeast fitness was 0.656. As for U3C A57G A70U, the figure is 0.564. For U3C A20G A57U, the yeast fitness was 0.597. As for U3C C4A A36U A43U, the figure is no more than 0.5; as for U3C C5G G63C C66G, no more than 0.5.

Turning to U3C A20G C24U G38A G58C, the yeast fitness is no more than 0.5.

U3C C22A: the yeast fitness was determined as 0.79. For U3C C22U, the yeast fitness worked out at 0.824. As for U3C C5G C24A, the figure is no more than 0.5. For the variant U3A U8A U32A U47A A57U, the yeast fitness was no more than 0.5. With U3A U8A C31G A40C C66U, the yeast fitness was no more than 0.5. As to U3C A15G C30A, the yeast fitness stood at 0.564. In the case of U3C C4U C5G U16C C24G A42C G58A, the yeast fitness is no more than 0.5.

Take U3C C24G C61U: the yeast fitness turned out to be 0.528. With U3C C11A C27G C33A A43C C46A A70U, the yeast fitness worked out at 0.528. Consider U3C A21G C46G G50A, for which the yeast fitness was no more than 0.5. U3C C11U U53C: the yeast fitness worked out at 0.588. As to U3A U7A A15C C55G, the yeast fitness is no more than 0.5. The value for U3C A21G C33G C34G was no more than 0.5; that for U3C A20U was 0.866; that for U3C C11G G41C was no more than 0.5. In the case of U3C A21G, the yeast fitness worked out at 0.962.

For U3C A57U, the yeast fitness was found to be 0.713. Turning to U3A U8A, the yeast fitness turned out to be 0.723. The value for U3A U8C was 0.925; that for U3A U16C A20C A45G was no more than 0.5.

Turning to U3A G17A C22U A43C A69C, the yeast fitness is no more than 0.5. The value for U3C A45C was 0.856; that for U3C A45U was 0.999. On to U3A G18A C22U C61A, for which the yeast fitness is no more than 0.5. The value for U3C C11G A37G was 0.563; that for U3C A14C A45C was no more than 0.5. As for U3C C5A C11G A20U G25C U32A, the figure is no more than 0.5. As for U3A U13C C29A U32A A43G G67C, the figure is no more than 0.5; as for U3C A37C C49U, 0.681; as for U3C A20C G23C G56C A65C G68A, no more than 0.5.

U3A U8A G25C C30A U54C: the yeast fitness was no more than 0.5. As for U3A G17A C22U A70C, the figure is 0.528; as for U3C C5A C55A C60A, no more than 0.5; as for U3A U13G C22U A40U C55G A70G, no more than 0.5.

On to U3C A20G C29G C55U, for which the yeast fitness was no more than 0.5. U3A U19C C22G A45U: the yeast fitness is no more than 0.5.

On to U3C A43U, for which the yeast fitness came to 0.987. As for U3C A43G, the figure is 0.999.

For the variant U3A G17A C22U G48A C62A, the yeast fitness is no more than 0.5. The value for U3A G52C was 0.645. As for U3C C4U A69U A70U, the figure is no more than 0.5; as for U3C C4U A15G U26A U32A C60G G67A, no more than 0.5; as for U3A U35G A43U A57C C62A C66A, no more than 0.5. The value for U3A G18A C22U U64C A70G was no more than 0.5. Turning to U3C A57C A65U, the yeast fitness is no more than 0.5.

Turning to U3C C24A C55A, the yeast fitness was no more than 0.5. As to U3A G18C U28A, the yeast fitness was no more than 0.5.

On to U3C C4U A70U, for which the yeast fitness turned out to be 0.841. As for U3C A37C A70U, the figure is 0.683. As for U3C A37C A70G, the figure is 0.555. For the variant U3C C24G C33G C66U, the yeast fitness was no more than 0.5. As for U3A G39A, the figure is 0.888; as for U3A G39C, 0.822. For the variant U3A G51C, the yeast fitness was no more than 0.5. As for U3A G17A C22U C46G, the figure is no more than 0.5; as for U3A U26C, 0.884; as for U3C A42U C61G, 0.66. On to U3A G12C U19C, for which the yeast fitness was no more than 0.5. Turning to U3C C11A C27G C33A C46A, the yeast fitness worked out at 0.541.

For the variant U3C C4G G12C G44C A57U, the yeast fitness was no more than 0.5. On to U3A G23A A69C, for which the yeast fitness is 0.571. As for U3C C5G A21U A42C A70G, the figure is 0.542; as for U3C C11A C31A, 0.556; as for U3C C4U C55U, 0.699. The value for U3A U54G A57C was no more than 0.5. On to U3A G68C A69C, for which the yeast fitness is no more than 0.5.

Take U3C A37C G38A G52A G63A: the yeast fitness is no more than 0.5. The value for U3A G17C A20C U28A C46A was no more than 0.5; that for U3A U7A C30U G50C U59C was no more than 0.5; that for U3C C24A C29U G67U was 0.522. Regarding U3A G38A A57U C62U, the yeast fitness is no more than 0.5.

Turning to U3C C4A A45G, the yeast fitness stood at 0.531.

Regarding U3A G48C C55A C66G G67C, the yeast fitness was no more than 0.5. The value for U3C C22G C62U was 0.64; that for U3C A40C C61G was 0.576. The value for U3C C24U A42C was 0.663; that for U3A U19G A36C was no more than 0.5. The value for U3A U13G C22U A40U C66G was 0.627. For the variant U3C C4G U7C A21C G23C C55A U64A A65C, the yeast fitness is no more than 0.5. With U3C A14U A20C C30G G58A A65G, the yeast fitness was no more than 0.5.

Turning to U3C A15C G51C C61A, the yeast fitness is no more than 0.5. For U3C A69C, the yeast fitness was determined as 0.967. As for U3A G12A U19A, the figure is 0.763; as for U3A G18A C22U U64C, no more than 0.5. As for U3A U35A C60G, the figure is 0.593; as for U3A G25A C49G A65G A69U, no more than 0.5.

Turning to U3C C11A C31A G68C, the yeast fitness is 0.582. As for U3C A14G U19A, the figure is 0.761; as for U3A U8C G38C, no more than 0.5; as for U3C A20U G52C, no more than 0.5. For the variant U3A U19A G68C, the yeast fitness amounted to 0.712.

Turning to U3C A20G U59A, the yeast fitness is 0.684. As for U3A U26C C31U A40C, the figure is no more than 0.5; as for U3A U47A, 0.744; as for U3A U47C, 0.835. As for U3C A45U G50A, the yeast fitness was 0.849. As for U3C A45C G48A U54C, the figure is 0.751. On to U3A U16C G68C, for which the yeast fitness is no more than 0.5. Consider U3C C11U G18C C66U, for which the yeast fitness stood at 0.516.

U3A G48C: the yeast fitness came to 0.842. Take U3A G48A: the yeast fitness came to 0.844.

In the case of U3C C5G C11G, the yeast fitness was no more than 0.5. For U3C C22G C61U A65U, the yeast fitness worked out at 0.596. The value for U3C A36U G39A was no more than 0.5; that for U3C A20C C46U C60U C61U was 0.759.

With U3C A40C, the yeast fitness turned out to be 0.935. As for U3C A40G, the figure is 0.929; as for U3C C22G A70U, 0.8. In the case of U3A G17A, the yeast fitness was found to be 0.829. As for U3C C22G A69U, the figure is 0.667.

As to U3C A40G C62U A65U, the yeast fitness was no more than 0.5. With U3C A15G G23A C60U G68C, the yeast fitness is no more than 0.5. As for U3A U35C G63C, the figure is no more than 0.5; as for U3C C24U C62U, 0.725.

Take U3A U16C C27G A36U G39C U53A A70G: the yeast fitness was no more than 0.5. As to U3C C4U G10A C30U C49U, the yeast fitness is 0.598. The value for U3A U53C C55U was no more than 0.5; that for U3A G17A C22U C66U was 0.616.

Take U3A G58C C60U C66G: the yeast fitness is no more than 0.5. As for U3C C4U A57G, the yeast fitness came to 0.677. Consider U3C C22A A70C, for which the yeast fitness was 0.607. As for U3A U7A C49A, the figure is 0.542; as for U3A G17A C22U U64C, no more than 0.5. The value for U3A U8G C27A C61A G67A was no more than 0.5; that for U3C C5U A21G C34G was no more than 0.5; that for U3C A37C was 0.82. As to U3C A20U C24U C30A, the yeast fitness was 0.656.

With U3C C5G G38A A65G C66G, the yeast fitness was no more than 0.5.

As for U3C A15U C34U A43G, the yeast fitness came to 0.545. With U3C C11A U32G G39A C61A C62A, the yeast fitness is no more than 0.5. Consider U3C A21C A65C, for which the yeast fitness was no more than 0.5. The value for U3A G18A was 0.661; that for U3A G12C U13C C66U was 0.664. The value for U3A G25A C49G A65G was no more than 0.5; that for U3A U26C C31U G52A was no more than 0.5; that for U3C C11U G17A C49U was no more than 0.5. With U3C C5G A15C C27G A69U, the yeast fitness is no more than 0.5. As for U3C A40G C46A, the figure is 0.966.
